Experimental data published in ChEMBL document CHEMBL1629615, “Intrapulmonary pharmacokinetics and pharmacodynamics of posaconazole at steady state in healthy subjects” (Antimicrob Agents Chemother, 2009).

Key:
[1] = Ratio of Drug level in healthy human alveolar cell to drug level in healthy human plasma at 400 mg, po every 12 hrs for 7 days measured after 3 hrs of last dose; format: ADME, organism-based, Pneumocyte; conditions: alveolar cells / plasma
[2] = Ratio of Drug level in healthy human lung epithelial lining fluid to drug level in healthy human plasma at 400 mg, po every 12 hrs for 7 days measured after 3 hrs of last dose; format: ADME, organism-based
[3] = Ratio of Drug level in healthy human alveolar cell to drug level in healthy human plasma at 400 mg, po every 12 hrs for 7 days measured after 12 hrs of last dose; format: ADME, organism-based, Pneumocyte; conditions: alveolar cells / plasma
[4] = Drug level in healthy human plasma at 400 mg, po every 12 hrs for 7 days measured after 8 hrs of last dose; format: ADME, organism-based; conditions: read-out: Drug uptake
Summary of the method: (§1)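 Same dosing: 400 mg oral suspension after a high-fat meal every 12 h, 14 doses. Blood went into EDTA tubes at 0, 3, 5, 8, 12 and 24 h after the final dose and was spun at 1,300 x g for 10 min at 4°C. Plasma was frozen and assayed by validated LC-MS/MS, LLOQ 1.00 ng/ml, calibration 1.00 to 4,000 ng/ml.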

[5] = Ratio of AUC (0 to 24 hrs) in healthy human lung epithelial lining fluid at 400 mg, po every 12 hrs for 7 days to MIC90 for Aspergillus spp.; format: functional
[6] = test system: Homo sapiens; test: Toxicity in healthy human assessed as urine analysis at 400 mg, po every 12 hrs for 7 days; format: organism-based; conditions: in vivo
Summary of the method: (§2)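 Safety in healthy adults (21 to 55 y) given 400 mg orally every 12 h with a high-fat meal for 14 doses. Screening blood chemistry, hematology, urinalysis and ECG (corrected QT) were repeated on day 8.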

[7] = Drug level in healthy human plasma at 400 mg, po every 12 hrs for 7 days measured after 3 hrs of last dose; format: ADME, organism-based; conditions: read-out: Drug uptake; summary of the method: as §1
[8] = Ratio of Drug level in healthy human lung epithelial lining fluid to drug level in healthy human plasma at 400 mg, po every 12 hrs for 7 days measured after 12 hrs of last dose; format: ADME, organism-based
[9] = Ratio of Cmax in healthy human lung epithelial lining fluid at 400 mg, po every 12 hrs for 7 days to MIC90 for Aspergillus spp.; format: functional
[10] = Half life in human; format: ADME, organism-based; conditions: in vivo
[11] = Ratio of Drug level in healthy human lung epithelial lining fluid to drug level in healthy human plasma at 400 mg, po every 12 hrs for 7 days measured after 5 hrs of last dose; format: ADME, organism-based
[12] = test system: Homo sapiens; test: Toxicity in healthy human plasma assessed as blood chemistry analysis at 400 mg, po every 12 hrs for 7 days; format: organism-based; conditions: in vivo; summary of the method: as §2
[13] = Cmax in healthy human alveolar cell at 400 mg, po every 12 hrs for 7 days; format: ADME, organism-based, Lung, Pneumocyte; parameters: dose 400 mg, route oral; conditions: alveolar cells
Summary of the method: (§3)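 Noncompartmental analysis of day-8 concentration-time data after 14 oral 400 mg doses every 12 h. Plasma parameters came from each subject's profile. ELF and alveolar cell values came from mean concentrations at each BAL time (3 to 24 h). AUC0-12 was calculated by the linear trapezoidal method.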

[14] = Tmax in healthy human alveolar cell at 400 mg, po every 12 hrs for 7 days; format: ADME, organism-based, Pneumocyte; conditions: alveolar cells; summary of the method: as §3
[15] = AUC (0 to 12 hrs) in healthy human plasma at 400 mg, po every 12 hrs for 7 days; format: ADME, organism-based; parameters: dose 400 mg, time < 12 hr, route oral; summary of the method: as §3
[16] = Ratio of AUC (0 to 24 hrs) in healthy human alveolar cell at 400 mg, po every 12 hrs for 7 days to MIC90 for Aspergillus spp.; format: functional, Pneumocyte
[17] = Drug level in healthy human alveolar cell at 400 mg, po every 12 hrs for 7 days measured after 24 hrs of last dose; format: ADME, organism-based, Pneumocyte; conditions: alveolar cells, read-out: Drug uptake
Summary of the method: (§4)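 Healthy adults got 400 mg oral suspension (40 mg/ml) 10 min after a high-fat meal every 12 h, for 14 doses over 8 days. Each subject had one bronchoscopy with BAL under topical lidocaine, no sedation, at 3, 5, 8, 12 or 24 h after the last dose. BAL fluid was spun at 400 x g for 5 min at 4°C. Supernatant and cell pellet were frozen at –70°C and assayed by LC-MS/MS against a plasma calibration curve. ELF volume was derived from urea.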

[18] = test system: Homo sapiens; test: Cardiotoxicity in healthy human assessed as corrected QT intervals at 400 mg, po every 12 hrs for 8 days; conditions: in vivo
[19] = Drug level in healthy human plasma at 400 mg, po every 12 hrs for 7 days measured after 24 hrs of last dose; format: ADME, organism-based; conditions: read-out: Drug uptake; summary of the method: as §1
[20] = Ratio of Cmax in healthy human plasma at 400 mg, po every 12 hrs for 7 days to MIC90 for Aspergillus spp.; format: functional
[21] = Ratio of AUC (0 to 24 hrs) in healthy human plasma at 400 mg, po every 12 hrs for 7 days to MIC90 for Aspergillus spp.; format: functional
[22] = Drug level in healthy human lung epithelial lining fluid at 400 mg, po every 12 hrs for 7 days measured after 5 hrs of last dose; format: ADME, organism-based; conditions: read-out: Drug uptake; summary of the method: as §4
[23] = Cmax in healthy human plasma at 400 mg, po every 12 hrs for 7 days; format: ADME, organism-based; parameters: dose 400 mg, route oral; summary of the method: as §3
[24] = Drug level in healthy human alveolar cell at 400 mg, po every 12 hrs for 7 days measured after 12 hrs of last dose; format: ADME, organism-based, Pneumocyte; conditions: alveolar cells, read-out: Drug uptake; summary of the method: as §4
[25] = AUC (0 to 12 hrs) in healthy human alveolar cell at 400 mg, po every 12 hrs for 7 days; format: ADME, organism-based, Pneumocyte; parameters: time < 12 hr, dose 400 mg, route oral; conditions: alveolar cells; summary of the method: as §3
[26] = test system: Homo sapiens; test: Toxicity in healthy human plasma assessed as hematological analysis at 400 mg, po every 12 hrs for 7 days; format: organism-based; conditions: in vivo; summary of the method: as §2
[27] = Drug level in healthy human lung epithelial lining fluid at 400 mg, po every 12 hrs for 7 days measured after 24 hrs of last dose; format: ADME, organism-based; conditions: read-out: Drug uptake; summary of the method: as §4
[28] = Drug level in healthy human lung epithelial lining fluid at 400 mg, po every 12 hrs for 7 days measured after 3 hrs of last dose; format: ADME, organism-based; conditions: read-out: Drug uptake; summary of the method: as §4
[29] = Ratio of Drug level in healthy human alveolar cell to drug level in healthy human plasma at 400 mg, po every 12 hrs for 7 days measured after 24 hrs of last dose; format: ADME, organism-based, Pneumocyte; conditions: alveolar cells / plasma
[30] = test system: Homo sapiens; test: Toxicity in healthy human assessed as vital adverse effects at 400 mg, po every 12 hrs for 7 days; format: organism-based; conditions: in vivo; summary of the method: as §2
[31] = AUC (0 to 12 hrs) in healthy human lung epithelial lining fluid at 400 mg, po every 12 hrs for 7 days; format: ADME, organism-based; parameters: time < 12 hr, dose 400 mg, route oral; summary of the method: as §3
[32] = Drug level in healthy human alveolar cell at 400 mg, po every 12 hrs for 7 days measured after 8 hrs of last dose; format: ADME, organism-based, Pneumocyte; conditions: alveolar cells, read-out: Drug uptake; summary of the method: as §4
[33] = Protein binding in human; format: ADME, organism-based; conditions: in vivo, read-out: PB
[34] = Tmax in healthy human plasma at 400 mg, po every 12 hrs for 7 days; format: ADME, organism-based; summary of the method: as §3
[35] = Drug level in healthy human lung epithelial lining fluid at 400 mg, po every 12 hrs for 7 days measured after 12 hrs of last dose; format: ADME, organism-based; conditions: read-out: Drug uptake; summary of the method: as §4
[36] = Drug level in healthy human plasma at 400 mg, po every 12 hrs for 7 days measured after 12 hrs of last dose; format: ADME, organism-based; conditions: read-out: Drug uptake; summary of the method: as §1
[37] = Ratio of Cmax in healthy human alveolar cell at 400 mg, po every 12 hrs for 7 days to MIC90 for Aspergillus spp.; format: functional, Pneumocyte
[38] = Ratio of Drug level in healthy human alveolar cell to drug level in healthy human plasma at 400 mg, po every 12 hrs for 7 days measured after 5 hrs of last dose; format: ADME, organism-based, Pneumocyte; conditions: alveolar cells / plasma
[39] = T>MIC90 in healthy human alveolar cell at 400 mg, po every 12 hrs for 7 days; format: functional, Pneumocyte
[40] = Drug level in healthy human lung epithelial lining fluid at 400 mg, po every 12 hrs for 7 days measured after 8 hrs of last dose; format: ADME, organism-based; conditions: read-out: Drug uptake; summary of the method: as §4
[41] = Drug level in healthy human alveolar cell at 400 mg, po every 12 hrs for 7 days measured after 3 hrs of last dose; format: ADME, organism-based, Pneumocyte; conditions: alveolar cells, read-out: Drug uptake; summary of the method: as §4
[42] = T>MIC90 in healthy human lung epithelial lining fluid at 400 mg, po every 12 hrs for 7 days; format: functional
[43] = Ratio of Drug level in healthy human lung epithelial lining fluid to drug level in healthy human plasma at 400 mg, po every 12 hrs for 7 days measured after 8 hrs of last dose; format: ADME, organism-based
[44] = Cmax in healthy human lung epithelial lining fluid at 400 mg, po every 12 hrs for 7 days; format: ADME, organism-based; parameters: dose 400 mg, route oral; summary of the method: as §3
[45] = Drug level in healthy human plasma at 400 mg, po every 12 hrs for 7 days measured after 5 hrs of last dose; format: ADME, organism-based; conditions: read-out: Drug uptake; summary of the method: as §1
[46] = Ratio of Drug level in healthy human alveolar cell to drug level in healthy human plasma at 400 mg, po every 12 hrs for 7 days measured after 8 hrs of last dose; format: ADME, organism-based, Pneumocyte; conditions: alveolar cells / plasma
[47] = Ratio of Drug level in healthy human lung epithelial lining fluid to drug level in healthy human plasma at 400 mg, po every 12 hrs for 7 days measured after 24 hrs of last dose; format: ADME, organism-based
[48] = Tmax in healthy human lung epithelial lining fluid at 400 mg, po every 12 hrs for 7 days; format: ADME, organism-based; summary of the method: as §3
[49] = test system: Plasma; test: T>MIC90 in healthy human plasma at 400 mg, po every 12 hrs for 7 days; format: functional
[50] = Drug level in healthy human alveolar cell at 400 mg, po every 12 hrs for 7 days measured after 5 hrs of last dose; format: ADME, organism-based, Pneumocyte; conditions: alveolar cells, read-out: Drug uptake; summary of the method: as §4

## CC[C@@H]([C@H](C)O)n1ncn(-c2ccc(N3CCN(c4ccc(OC[C@@H]5CO[C@@](Cn6cncn6)(c6ccc(F)cc6F)C5)cc4)CC3)cc2)c1=O [POSACONAZOLE]
[1]
  Kp at 3 h: 34.5
[2]
  Kp at 3 h: 1.08
[3]
  Kp at 12 h: 27.3
[4]
  concentration at 8 h: 1730 ng/mL
[5]
  Ratio: 73.2
[6]
  Activity: Non-toxic
[7]
  concentration at 3 h: 1930 ng/mL
[8]
  Kp at 12 h: 0.59
[9]
  Ratio: 3.72
[10]
  half-life: 35 h
[11]
  Kp at 5 h: 0.75
[12]
  Activity: Non-toxic
[13]
  Cmax: 87700 ng/mL
[14]
  Tmax: 5 h
[15]
  AUC at 12 h: 21900 ng·h/mL
[16]
  Ratio: 2860
[17]
  concentration at 24 h: 60700 ng/mL
[18]
  Activity: Non-toxic
[19]
  concentration at 24 h: 1280 ng/mL
[20]
  Ratio: 4.15
[21]
  Ratio: 87.6
[22]
  concentration at 5 h: 1860 ng/mL
[23]
  Cmax: 2080 ng/mL
[24]
  concentration at 12 h: 49000 ng/mL
[25]
  AUC at 12 h: 715000 ng·h/mL
[26]
  Activity: Non-toxic
[27]
  concentration at 24 h: 1800 ng/mL
[28]
  concentration at 3 h: 1660 ng/mL
[29]
  Kp at 24 h: 34.9
[30]
  Activity: Non-toxic
[31]
  AUC at 12 h: 18300 ng·h/mL
[32]
  concentration at 8 h: 60900 ng/mL
[33]
  fraction unbound: < 0.02
[34]
  Tmax: 3.6 h
[35]
  concentration at 12 h: 1020 ng/mL
[36]
  concentration at 12 h: 1620 ng/mL
[37]
  Ratio: 175
[38]
  Kp at 5 h: 44.3
[39]
  T>MIC90: 24 h
[40]
  concentration at 8 h: 1690 ng/mL
[41]
  concentration at 3 h: 46200 ng/mL
[42]
  T>MIC90: 24 h
[43]
  Kp at 8 h: 0.95
[44]
  Cmax: 1860 ng/mL
[45]
  concentration at 5 h: 1930 ng/mL
[46]
  Kp at 8 h: 32.5
[47]
  Kp at 24 h: 0.92
[48]
  Tmax: 5 h
[49]
  T>MIC90: 22.3 h
[50]
  concentration at 5 h: 87700 ng/mL
